Test [1] addresses T1, Opioid receptors; mu/kappa/delta (Homo sapiens, UniProt P41145+P41143+P35372). Briefly: Percent inhibition against opioid receptor in electrically stimulated longitudinal muscle of guinea pig ileum at 100 nM. The format is tissue-based. The note with it: Cavia porcellus, target entry is the homologue from another species.
Test [2] in a line: Reversible antagonistic activity against opioid receptor in electrically stimulated longitudinal muscle of guinea pig ileum expressed as IC50 of morphine by IC50 of control. The class given is functional. Put shortly:
(§1)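 In guinea pig ileum longitudinal muscle, morphine or ethylketazocine (EK) was tested in the presence of ligand at 10 nM, without washing. The value is the agonist IC50 in the treated preparation divided by the control IC50 in the same preparation.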

Test [3] has as its target T1, Opioid receptors; mu/kappa/delta. Description: (§2) Compound was tested for irreversible antagonistic activity against opioid receptor in mouse vas deferens. The format is functional, tissue-based.
The target of test [4] is T2, Opioid receptor (Mus musculus) (UniProt P42866+P32300+P33534). Description: Percent inhibition against opioid receptor in mouse vas deferens at 1 uM. The format is tissue-based.
T2 sequence (P32300 whole entry, looked up): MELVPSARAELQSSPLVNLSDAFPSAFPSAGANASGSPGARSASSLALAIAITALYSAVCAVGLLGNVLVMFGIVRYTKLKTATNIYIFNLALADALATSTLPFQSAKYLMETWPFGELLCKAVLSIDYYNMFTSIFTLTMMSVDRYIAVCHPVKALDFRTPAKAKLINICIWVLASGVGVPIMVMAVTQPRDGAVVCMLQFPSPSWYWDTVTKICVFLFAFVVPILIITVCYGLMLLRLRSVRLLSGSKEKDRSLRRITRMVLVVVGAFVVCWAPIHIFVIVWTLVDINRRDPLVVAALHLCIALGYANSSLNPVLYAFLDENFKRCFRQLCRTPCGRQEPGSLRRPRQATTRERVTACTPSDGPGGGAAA
T2 sequence (P33534 whole entry, looked up): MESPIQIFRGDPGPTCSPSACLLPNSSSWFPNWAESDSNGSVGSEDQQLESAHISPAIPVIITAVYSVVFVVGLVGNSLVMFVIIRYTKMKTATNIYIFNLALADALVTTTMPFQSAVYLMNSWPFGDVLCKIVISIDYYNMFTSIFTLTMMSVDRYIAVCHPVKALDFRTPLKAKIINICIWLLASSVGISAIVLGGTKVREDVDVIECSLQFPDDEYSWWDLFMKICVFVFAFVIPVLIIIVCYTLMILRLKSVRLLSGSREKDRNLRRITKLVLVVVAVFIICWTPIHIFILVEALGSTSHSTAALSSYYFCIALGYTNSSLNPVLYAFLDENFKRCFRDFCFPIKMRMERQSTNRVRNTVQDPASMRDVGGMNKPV
T2 sequence (P42866 whole entry, looked up): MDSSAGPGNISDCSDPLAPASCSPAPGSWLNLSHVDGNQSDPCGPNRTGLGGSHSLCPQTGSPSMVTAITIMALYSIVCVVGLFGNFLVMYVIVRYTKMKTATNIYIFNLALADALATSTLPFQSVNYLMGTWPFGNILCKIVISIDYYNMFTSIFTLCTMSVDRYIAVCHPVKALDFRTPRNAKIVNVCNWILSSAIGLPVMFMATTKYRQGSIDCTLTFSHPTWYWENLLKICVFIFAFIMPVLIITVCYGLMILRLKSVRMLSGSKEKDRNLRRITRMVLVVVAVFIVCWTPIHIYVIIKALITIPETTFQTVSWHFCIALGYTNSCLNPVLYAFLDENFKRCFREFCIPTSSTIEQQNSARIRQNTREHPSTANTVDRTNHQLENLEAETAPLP
In test [5] the target is T1, Opioid receptors; mu/kappa/delta. Description: Irreversible antagonistic activity against opioid receptor in electrically stimulated longitudinal muscle of guinea pig ileum expressed as IC50 of EK by IC50 of control. The format is functional, tissue-based. In short, it runs like this:
(§3)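 Guinea pig ileum longitudinal muscle was exposed to ligand at 200 nM for 30 min, then washed thoroughly (30 times), and challenged with morphine or ethylketazocine (EK). The value is the agonist IC50 in the treated preparation divided by the control IC50 in the same preparation.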

Test [6] shares this target. Description: Irreversible antagonistic activity against opioid receptor in electrically stimulated longitudinal muscle of guinea pig ileum expressed as IC50 of morphine by IC50 of control. The format is functional, tissue-based. In short, it runs like this:
as §3

For test [7] the target is unchanged. Briefly: (§4) Compound was tested for agonist activity against opioid receptor in electrically stimulated longitudinal muscle of guinea pig ileum. The format is functional, tissue-based. The note with it: Cavia porcellus, target entry is the homologue from another species.
Test [8] shares this target. The description is as §2. The class given is functional, tissue-based. The source holds these as a separate data set.
A short description of test [9]: Reversible antagonistic activity against opioid receptor in electrically stimulated longitudinal muscle of guinea pig ileum expressed as IC50 of EK by IC50 of control. The class given is functional. In short, it runs like this:
as §1

For test [10], the target named is T2, Opioid receptor (Mus musculus). Description: Compound was tested for agonist activity against opioid receptor in mouse vas deferens. The format is functional, tissue-based.
Test [11] concerns the target T1, Opioid receptors; mu/kappa/delta. Briefly: Compound was tested for irreversible antagonistic activity against opioid receptor in mouse vas deferens expressed as IC50 of DADLE by IC50 of control. The class given is functional, tissue-based.
Test [12] shares this target. The description is as §4. The format is functional, tissue-based, Cavia porcellus. The note with it: target entry is the homologue from another species.
Test [13] concerns the target T2, Opioid receptor (Mus musculus). Description: Compound was tested for irreversible antagonistic activity against opioid receptor in mouse vas deferens at 3 uM. The class given is functional, tissue-based.
Test [14] has as its target T1, Opioid receptors; mu/kappa/delta. Briefly: Percent inhibition against opioid receptor in electrically stimulated longitudinal muscle of guinea pig ileum at 1 uM. The format is tissue-based. Particulars: Cavia porcellus, target entry is the homologue from another species.
The target is the same in test [15]. Briefly: Compound was tested for irreversible antagonistic activity against opioid receptor in mouse vas deferens expressed as IC50 of morphine by IC50 of control. The class given is functional, tissue-based.
Test [16] deals with T2, Opioid receptor (Mus musculus). Briefly: Percent inhibition against opioid receptor in mouse vas deferens at 3 uM. The format is tissue-based.

For orientation: inhibition means the drop in the measured response relative to a control, in per cent. One may read the IC20 as the point of the concentration-response curve where the effect stands at 20%. Lower therefore signals greater potency. Usually IC30 stands for the concentration at which the effect reaches the 30% level. Low values mean greater potency, high ones weaker potency. Broadly, the IC50 is the concentration that gives 50% inhibition. Low values mean inhibition by little substance, high ones a need for much substance.

Structures are written as SMILES.

T1 sequence (P35372 whole entry, looked up): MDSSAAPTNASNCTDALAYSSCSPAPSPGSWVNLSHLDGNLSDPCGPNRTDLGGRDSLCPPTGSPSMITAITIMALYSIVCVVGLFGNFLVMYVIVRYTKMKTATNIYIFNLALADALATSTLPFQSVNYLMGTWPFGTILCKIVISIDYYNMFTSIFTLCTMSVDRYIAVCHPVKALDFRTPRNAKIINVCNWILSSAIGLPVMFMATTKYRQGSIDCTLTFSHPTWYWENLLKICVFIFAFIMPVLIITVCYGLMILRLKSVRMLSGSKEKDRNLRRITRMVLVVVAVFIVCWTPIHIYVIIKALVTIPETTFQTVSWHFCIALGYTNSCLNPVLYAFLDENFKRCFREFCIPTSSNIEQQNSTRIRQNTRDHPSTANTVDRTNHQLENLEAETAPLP
T1 sequence (P41143 whole entry, looked up): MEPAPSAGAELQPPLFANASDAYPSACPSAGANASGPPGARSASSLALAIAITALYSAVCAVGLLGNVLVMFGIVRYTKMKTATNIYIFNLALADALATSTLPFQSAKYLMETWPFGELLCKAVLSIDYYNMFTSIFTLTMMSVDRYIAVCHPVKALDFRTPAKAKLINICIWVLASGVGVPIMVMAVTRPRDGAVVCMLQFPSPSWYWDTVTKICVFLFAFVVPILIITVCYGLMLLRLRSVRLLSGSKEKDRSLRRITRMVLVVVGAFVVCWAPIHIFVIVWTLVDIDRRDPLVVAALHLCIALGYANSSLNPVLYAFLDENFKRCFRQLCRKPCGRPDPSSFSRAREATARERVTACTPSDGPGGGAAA
T1 sequence (P41145 whole entry, looked up): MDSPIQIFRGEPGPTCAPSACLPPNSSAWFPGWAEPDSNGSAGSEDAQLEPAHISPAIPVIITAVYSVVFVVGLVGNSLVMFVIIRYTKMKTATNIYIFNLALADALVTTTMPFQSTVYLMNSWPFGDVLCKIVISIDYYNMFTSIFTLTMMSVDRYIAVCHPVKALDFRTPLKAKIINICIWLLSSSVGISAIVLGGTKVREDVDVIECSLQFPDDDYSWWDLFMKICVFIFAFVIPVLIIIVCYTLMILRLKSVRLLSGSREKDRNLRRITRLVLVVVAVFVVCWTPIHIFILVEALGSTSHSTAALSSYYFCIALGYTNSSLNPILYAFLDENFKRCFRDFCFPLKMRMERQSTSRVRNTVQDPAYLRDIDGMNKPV

For `CCOC(=O)/C=C/C(=O)NCC(=O)NCC(=O)N[C@@H]1CC[C@@]2(O)C3Cc4ccc(O)c5c4C2(CCN3CC2CC2)[C@H]1O5` (stereo partly specified), the inhibition in test [1] amounted to 45%; in test [4] it was 59%. The Ratio was determined as 16.8 in [2]; 1.2 in [3]; 1.3 in [5]; 3.9 in test [6]; 4.3 in [8]; 4.8 in [9]. Further, the IC20 in [7] is 10 nM. This molecule also showed an IC30 in test [10] of 10 nM.

Turning to `O=C(CN(CCCl)CCCl)N[C@@H]1CC[C@@]2(O)C3Cc4ccc(O)c5c4C2(CCN3CC2CC2)[C@H]1O5` (stereo partly specified), the Ratio in [11] worked out at 4; in [5], 12.3; in test [6] it was 27.4. Further, the results for the inhibition in [4] and in test [13] were 55% and 54%, respectively. In addition, the 50% inhibitory concentration (IC50) in test [12] came to 3.8 nM. In [10], this molecule yielded a concentration for an effect of 30% (IC30) of 20 nM.

For `CCOC(=O)/C=C/C(=O)NCC(=O)NCC(=O)NCC(=O)N[C@@H]1CC[C@@]2(O)C3Cc4ccc(O)c5c4C2(CCN3CC2CC2)[C@H]1O5` (stereo partly specified), the inhibition in test [1] turned out to be 45%; in test [4], 61%. For the same molecule, the Ratio in [2] worked out at 12.3; in test [5], 0.8; in test [6] it was 1.3; in [8], 1.2; in test [9] it was 3.3. In test [7], this molecule yielded an IC20 of 10 nM. This molecule also had a 30% effect concentration (IC30) in test [10] of 20 nM.

As for `CCOC(=O)/C=C/C(=O)NCC(=O)N[C@@H]1CC[C@@]2(O)C3Cc4ccc(O)c5c4C2(CCN3CC2CC2)[C@H]1O5` (stereo partly specified), the inhibition in [14] stood at 42%; in test [16] it was 56%. For the same molecule, the Ratio in test [15] was determined as 1.8; in test [2], 2.5; in test [11] it was 0.8; in test [5] it was 2; in test [6] it was 0.6; in [9], 2.5. Moreover, the 30% effect concentration (IC30) stood at 10 nM in [7] and 7 nM in test [10].

The values above are taken from ChEMBL document CHEMBL1123512, “Synthesis and biological activity of analogues of beta-chlornaltrexamine and beta-funaltrexamine at opioid receptors” (J Med Chem, 1986).
